Activity calls are given as the source filed them. The calls are words filed in the database; no cut-off is given here.
Legend:
P388 = assay: Cytotoxicity against mouse P388 cells; format: functional, cell-based
[1] = Cytotoxicity against BSC1 cells assessed as radius zone size at 120 ug/disk; format: cell-based; conditions: chlorocebus aethiops, bsc-1
Procedure, shortened: (§1)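 Disk diffusion assay with 120 µg loaded per disk. The read-out was the excess radius of the zone around the disk, in mm.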

[2] = tested on: Trichophyton mentagrophytes; assay: Antimicrobial activity against Trichophyton mentagrophytes at 120 ug/disk; format: functional; procedure, shortened: as §1
Bacillus subtilis = assay: Antimicrobial activity against Bacillus subtilis at 120 ug/disk; format: functional; procedure, shortened: as §1
[3] = tested on: Mycobacterium tuberculosis; assay: Antimicrobial activity against Mycobacterium tuberculosis at 6.25 ug/mL; format: functional
Escherichia coli = assay: Antimicrobial activity against Escherichia coli at 120 ug/disk; format: functional, organism-based
HL-60 = assay: Antiproliferative activity against human HL60 cells after 2 days; format: functional, cell-based; conditions: HL-60, 48 h
Candida albicans = assay: Antimicrobial activity against Candida albicans at 120 ug/disk; format: functional, organism-based

Row | Structure (SMILES) | IC50 (P388) [µM] | Activity [1] [mm] | zone of inhibition at 120 µg/disc ([2]; read-out: IZ) [mm] | zone of inhibition at 120 µg/disc (Bacillus subtilis; read-out: IZ) [mm] | Activity [2] | inhibition at 6.25 µg/mL [3] [%] | Activity (Escherichia coli) | IC50 (HL-60) [µM] | Activity (Candida albicans) | Activity (Bacillus subtilis)
1 | CCCCC[C@@H](C/C=C/CCC(=O)O)OC | > 100 | > 4.5 | 3 | 2 |  |  |  |  |  | 
2 | CCCCC[C@@H](C/C=C/CCC(=O)NC/C(=C/Cl)[C@H]1C(=O)C(C)(C)C(=O)[C@@H](C)[C@@]1(C)O)OC [MALYNGAMIDE S] | 29 | > 4.5 |  |  | inactive | 0 | inactive | 6 | inactive | inactive

From ChEMBL document CHEMBL1156405, “A new biologically active malyngamide from a New Zealand collection of the sea hare Bursatella leachii” (J Nat Prod, 2002)
